According to ChEMBL document CHEMBL3259539, “A fragment-based method to discover irreversible covalent inhibitors of cysteine proteases” (J Med Chem, 2014):
The source made the active and inactive calls. The calls are words filed in the database; no cut-off is given here.

Tests used:
Papain (Carica papaya) [1] = molecular target: T1, Papain (Carica papaya) (UniProt P00784); experiment: Irreversible inhibition of papain after 1 hr incubation at 100 uM by ESI-MS analysis
T1 sequence (whole entry): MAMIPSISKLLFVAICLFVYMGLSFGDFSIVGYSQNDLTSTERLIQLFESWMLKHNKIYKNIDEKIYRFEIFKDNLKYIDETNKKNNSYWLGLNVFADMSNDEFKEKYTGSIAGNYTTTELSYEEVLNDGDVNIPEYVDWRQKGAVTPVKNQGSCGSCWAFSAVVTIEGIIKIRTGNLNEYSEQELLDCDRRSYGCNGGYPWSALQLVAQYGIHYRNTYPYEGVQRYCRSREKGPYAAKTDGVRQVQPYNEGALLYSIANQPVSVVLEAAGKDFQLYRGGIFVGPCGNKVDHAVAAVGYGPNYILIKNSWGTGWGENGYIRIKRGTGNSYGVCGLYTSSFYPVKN
Outline: (§1)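 Enzyme at 10 μM (papain; recombinant GST-HRV3C protease; recombinant USP08) in 50 mM HEPES, 150 mM NaCl, 0.1 mM EDTA, pH 7.5, with a 10-fragment mixture at 100 μM each (final) and 1% DMSO. Incubated at 23 °C, 1 h for papain and HRV3C, 4 h for USP08. Gel-filtered, then intact-protein LC/ESI-MS with maximum-entropy deconvolution.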

Papain (Carica papaya) [2] = molecular target: T1, Papain (Carica papaya); experiment: Irreversible inhibition of papain after 1 hr incubation at 100 uM by ESI-MS analysis in presence of 10 mM glutathione
Papain (Carica papaya) [3] = molecular target: T1, Papain (Carica papaya); experiment: Irreversible inhibition of papain assessed as binding affinity cysteine after 1 hr incubation at 100 uM by ESI-MS analysis
Papain (Carica papaya) [4] = molecular target: T1, Papain (Carica papaya); experiment: Irreversible inhibition of papain assessed as binding affinity cysteine after 1 hr incubation at 1 mM by ESI-MS analysis
Papain (Carica papaya) [5] = molecular target: T1, Papain (Carica papaya); experiment: Irreversible inhibition of papain assessed as covalent adducts after 16 to 64 hrs incubation at 100 uM by MS analysis
Papain (Carica papaya) [6] = molecular target: T1, Papain (Carica papaya); experiment: Inhibition of papain by first-order papain inhibition plot
Outline: (§2)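 Papain preactivated with 1 mM DTT for 30 min, then 3.84 μM preincubated up to 1 h with varying inhibitor in 50 mM Na3PO4/2 mM EDTA pH 6.2:acetonitrile (4:1). Aliquots taken every 10 min into 400 μM Cbz-Gly-ONp; p-nitrophenol absorbance followed, in duplicate. kobs from ln(% activity) vs time slopes; kinact/KI from kobs vs [I] slope (Kitz–Wilson).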

Papain (Carica papaya) [7] = molecular target: T1, Papain (Carica papaya); experiment: Ratio of Kinact to Ki for papain by second-order papain inhibition plot; outline: as §2
[8] = molecular target: T2, Ubiquitin carboxyl-terminal hydrolase 8 (Homo sapiens) (UniProt P40818); experiment: Binding affinity to deubiquitinase USP08 (unknown origin) assessed as labeling after 4 hrs incubation; outline: as §1
T2 sequence (whole entry): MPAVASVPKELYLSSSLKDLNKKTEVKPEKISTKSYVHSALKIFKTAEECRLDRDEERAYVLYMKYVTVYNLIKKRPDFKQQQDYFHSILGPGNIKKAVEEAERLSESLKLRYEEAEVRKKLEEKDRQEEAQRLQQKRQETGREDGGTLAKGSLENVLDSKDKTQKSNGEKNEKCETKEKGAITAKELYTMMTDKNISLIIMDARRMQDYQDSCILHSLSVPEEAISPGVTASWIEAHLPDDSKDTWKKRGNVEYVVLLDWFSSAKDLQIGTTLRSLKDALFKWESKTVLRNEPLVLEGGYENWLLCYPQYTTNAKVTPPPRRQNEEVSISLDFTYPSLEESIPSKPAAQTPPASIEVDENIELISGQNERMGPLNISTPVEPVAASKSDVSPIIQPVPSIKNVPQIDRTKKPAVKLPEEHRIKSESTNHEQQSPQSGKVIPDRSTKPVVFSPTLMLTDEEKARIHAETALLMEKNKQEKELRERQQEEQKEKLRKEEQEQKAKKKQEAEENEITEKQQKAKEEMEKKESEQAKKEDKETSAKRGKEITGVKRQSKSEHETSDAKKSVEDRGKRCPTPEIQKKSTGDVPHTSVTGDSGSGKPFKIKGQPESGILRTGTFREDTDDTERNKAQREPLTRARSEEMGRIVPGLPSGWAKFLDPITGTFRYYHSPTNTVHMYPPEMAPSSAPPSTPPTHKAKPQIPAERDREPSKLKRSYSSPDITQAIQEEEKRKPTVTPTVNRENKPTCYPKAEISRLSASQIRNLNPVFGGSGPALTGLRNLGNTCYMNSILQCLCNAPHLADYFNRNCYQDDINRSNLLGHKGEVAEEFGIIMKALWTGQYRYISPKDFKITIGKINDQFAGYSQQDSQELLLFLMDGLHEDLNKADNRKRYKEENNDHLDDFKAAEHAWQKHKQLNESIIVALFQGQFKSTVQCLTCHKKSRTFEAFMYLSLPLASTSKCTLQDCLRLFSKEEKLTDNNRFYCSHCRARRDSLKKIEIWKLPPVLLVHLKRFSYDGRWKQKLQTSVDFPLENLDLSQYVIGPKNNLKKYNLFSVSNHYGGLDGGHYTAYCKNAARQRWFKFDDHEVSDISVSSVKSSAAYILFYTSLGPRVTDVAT

[9] = molecular target: T3, Human rhinovirus A protease (Human rhinovirus sp.) (UniProt Q4U254); experiment: Binding affinity to GST-tagged human rhinovirus 3C protease assessed as labeling after 1 hr; outline: as §1
T3 sequence (whole entry): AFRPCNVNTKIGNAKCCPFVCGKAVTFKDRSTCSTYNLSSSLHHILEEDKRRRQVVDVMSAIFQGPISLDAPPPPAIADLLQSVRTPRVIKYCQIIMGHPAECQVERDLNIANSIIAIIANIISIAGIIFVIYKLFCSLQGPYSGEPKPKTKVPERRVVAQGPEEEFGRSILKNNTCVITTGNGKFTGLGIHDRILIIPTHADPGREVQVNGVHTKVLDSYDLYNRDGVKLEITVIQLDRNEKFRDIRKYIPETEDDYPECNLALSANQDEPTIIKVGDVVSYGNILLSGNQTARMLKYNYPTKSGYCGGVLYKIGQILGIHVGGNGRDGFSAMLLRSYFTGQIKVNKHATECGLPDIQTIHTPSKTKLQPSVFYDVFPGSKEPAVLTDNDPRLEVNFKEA

COC(=O)/C=C/CNC(=O)C1CCN(C(=O)CC(C)C)CC1
inhibition (Papain (Carica papaya) [1]): Active
inhibition (Papain (Carica papaya) [2]): Active
inhibition (Papain (Carica papaya) [3]): Active
inhibition (Papain (Carica papaya) [4]): Active
inhibition (Papain (Carica papaya) [5]): Active
inhibition (Papain (Carica papaya) [6]): Active
Ratio (Papain (Carica papaya) [7]): 0.461
Activity [8]: inactive

COC(=O)/C=C/CNC(=O)c1cc(-c2ccc(C)cc2)no1
inhibition (Papain (Carica papaya) [1]): Active
inhibition (Papain (Carica papaya) [2]): Active
inhibition (Papain (Carica papaya) [3]): Active
inhibition (Papain (Carica papaya) [4]): Active
inhibition (Papain (Carica papaya) [5]): Active
inhibition (Papain (Carica papaya) [6]): Active
Ratio (Papain (Carica papaya) [7]): 1.23
Activity [8]: inactive

COC(=O)/C=C/CNC(=O)c1ccccc1NC(=O)Nc1ccc(Cl)cc1
Activity [8]: 30%

COC(=O)/C=C/CNC(=O)[C@H](CNC(C)=O)Cc1ccccc1
Ratio (Papain (Carica papaya) [7]): 0.386

COC(=O)/C=C/CNC(=O)[C@@H](CNC(C)=O)CC(C)C
Ratio (Papain (Carica papaya) [7]): 1.1

COC(=O)/C=C/CNC(=O)c1ccc(C2CCCO2)s1 (configuration not stated)
Ratio (Papain (Carica papaya) [7]): 0.037

COC(=O)/C=C/CNC(=O)c1ccc2ccccc2n1
Activity [9]: 20%

COC(=O)/C=C/CNC(=O)[C@@H](CNC(C)=O)Cc1ccccc1
Ratio (Papain (Carica papaya) [7]): 6.58

COC(=O)/C=C/CNC(=O)c1csc(-c2cccs2)n1
Activity [9]: 35%

COC(=O)/C=C/CNC(=O)c1sc(-c2ccccc2F)nc1C
inhibition (Papain (Carica papaya) [1]): Active
inhibition (Papain (Carica papaya) [2]): Active
inhibition (Papain (Carica papaya) [3]): Active
inhibition (Papain (Carica papaya) [4]): Active
inhibition (Papain (Carica papaya) [5]): Active
inhibition (Papain (Carica papaya) [6]): Active
Ratio (Papain (Carica papaya) [7]): 0.409
Activity [8]: 30%

COC(=O)/C=C/CNC(=O)c1cc2cc(Cl)cc(OC)c2o1
Activity [9]: 20%
